Experimental findings from ChEMBL document CHEMBL2057112, “Enamino-oxindole HIV protease inhibitors” (Bioorg Med Chem Lett, 2012) are described below.

The term IC50 denotes the concentration needed to halve the response being measured. Low values mean inhibition by little substance, high ones a need for much substance. The term Ki denotes a dissociation constant, usually derived from enzyme kinetics or from competition with a known ligand.

Where only a bound is given, the exact number is not on record here.

Test [1] concerns Human immunodeficiency virus 1. Briefly: Antiviral activity against Human immunodeficiency virus 1 HXB2 expressing protease M8 mutant infected in human MT4 cells after 5 days by MTT assay. The format is functional, organism-based. Conditions: Human immunodeficiency virus 1, HXB2, MT4, 120 h. On the technique in general: Formazan colour is commonly taken as a measure of viable cells.

The nature of test [2]: Inhibition of Human immunodeficiency virus protease M9 mutant expressed in Escherichia coli using ArgGlu(EDANS)SerGlnAsnTyrProIleValGlnLys(DABCYL)Arg as substrate preincubated with compound for 0.5 to 1 min measured by fluorometric analysis at pH 6.5.
Test [3] concerns Human immunodeficiency virus 1. Briefly: Antiviral activity against Human immunodeficiency virus 1 HXB2 expressing wild type protease infected in human MT4 cells after 5 days by MTT assay. Format: functional, organism-based. Conditions: Human immunodeficiency virus 1, HXB2, MT4, 120 h.
Test [4] in a line: Inhibition of Human immunodeficiency virus protease M10 mutant expressed in Escherichia coli using ArgGlu(EDANS)SerGlnAsnTyrProIleValGlnLys(DABCYL)Arg as substrate preincubated with compound for 0.5 to 1 min measured by fluorometric analysis at pH 6.5.
Test [5] has as its system Human immunodeficiency virus 1. Briefly: Antiviral activity against Human immunodeficiency virus 1 HXB2 expressing protease M10 mutant infected in human MT4 cells after 5 days by MTT assay. The format is functional, organism-based. The following applies: Human immunodeficiency virus 1, HXB2, MT4, 120 h.
Test [6] relates to Human immunodeficiency virus 1. Briefly: Antiviral activity against Human immunodeficiency virus 1 HXB2 expressing protease M6 mutant infected in human MT4 cells after 5 days by MTT assay. Format: functional, organism-based. Conditions: Human immunodeficiency virus 1, HXB2, MT4, 120 h. The gist of the method: (§1)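 MT-4 cells (AIDS Research and Reference Reagent Program) exposed to 50% tissue culture infective doses (TCID₅₀) of virus with various concentrations of test compound for 5 days. MTT solution then added and absorbance measured. Mutant strains carry 10–17 resistance mutations with phenotypic resistance to marketed PIs; all include I84V except M7. IC₅₀ reported.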

The subject of test [7] is Human immunodeficiency virus 1. Briefly: Antiviral activity against Human immunodeficiency virus 1 HXB2 expressing protease M7 mutant infected in human MT4 cells after 5 days by MTT assay. Format: functional, organism-based. Conditions: Human immunodeficiency virus 1, HXB2, MT4, 120 h. The gist of the method:
as §1

For test [8], the system named is Human immunodeficiency virus 1. Briefly: Antiviral activity against Human immunodeficiency virus 1 HXB2 expressing protease M5 mutant infected in human MT4 cells after 5 days by MTT assay. Format: functional, organism-based. The following applies: Human immunodeficiency virus 1, HXB2, MT4, 120 h. The gist of the method: as §1
Test [9] deals with Human immunodeficiency virus 1. Briefly: Antiviral activity against Human immunodeficiency virus 1 HXB2 expressing protease M4 mutant infected in human MT4 cells after 5 days by MTT assay. Format: functional, organism-based. The following applies: Human immunodeficiency virus 1, HXB2, MT4, 120 h. The gist of the method:
as §1

For test [10], the system named is Human immunodeficiency virus 1. Briefly: Antiviral activity against Human immunodeficiency virus 1 HXB2 expressing protease M9 mutant infected in human MT4 cells after 5 days by MTT assay. The format is functional, organism-based. The following applies: Human immunodeficiency virus 1, HXB2, MT4, 120 h.
Test [11] is described as follows: Inhibition of wild type Human immunodeficiency virus protease expressed in Escherichia coli using ArgGlu(EDANS)SerGlnAsnTyrProIleValGlnLys(DABCYL)Arg as substrate preincubated with compound for 0.5 to 1 min measured by fluorometric analysis at pH 6.5.
Test [12] concerns Human immunodeficiency virus 1. Briefly: Antiviral activity against Human immunodeficiency virus 1 HXB2 expressing protease M3 mutant infected in human MT4 cells after 5 days by MTT assay. Format: functional, organism-based. The following applies: Human immunodeficiency virus 1, HXB2, MT4, 120 h. The gist of the method:
as §1

The nature of test [13]: Inhibition of Human immunodeficiency virus protease M8 mutant expressed in Escherichia coli using ArgGlu(EDANS)SerGlnAsnTyrProIleValGlnLys(DABCYL)Arg as substrate preincubated with compound for 0.5 to 1 min measured by fluorometric analysis at pH 6.5.

For `CC(C)CN(C[C@@H](O)[C@H](Cc1ccccc1)NC(=O)O[C@H]1CO[C@H]2OCC[C@H]21)S(=O)(=O)c1ccc2c(c1)C(=CNC1CCC1)C(=O)N2` (mixture of isomers), the IC50 in [1] worked out at 30 nM; in test [3], 17 nM; in test [5] it was 115 nM; in test [6] it was 32 nM; in test [7] it was 7 nM; in [8], 33 nM. Moreover, the values for the IC50 in test [9], in [10] and in test [12] were 36 nM, 31 nM and 31 nM, respectively. Moreover, the Ki in test [2] is below 0.3 nM; in test [4], 1.2 nM; in test [11], below 0.1 nM.
For the compound `CC(C)CN(C[C@@H](O)[C@H](Cc1ccccc1)NC(=O)O[C@H]1CO[C@H]2OCC[C@H]21)S(=O)(=O)c1ccc2c(c1)C(=CNCc1ccccc1)C(=O)N2` (mixture of isomers), the IC50 in test [1] was 35 nM; in test [3] it was 14 nM; in test [5] it was 30 nM; in test [6], 18 nM; in test [7] it was 4.1 nM; in test [8], 20 nM. Also, the values for the IC50 in test [9] and in test [12] were 20 nM and 13 nM, respectively. In addition, the Ki in test [2] was below 0.3 nM; in test [4] it was below 1 nM; in test [11], below 0.1 nM.
For `CC(C)CN(C[C@@H](O)[C@H](Cc1ccccc1)NC(=O)O[C@H]1CO[C@H]2OCC[C@H]21)S(=O)(=O)c1ccc2c(c1)C(=CNCCC(C)(C)C)C(=O)N2` (mixture of isomers), the IC50 in test [1] amounted to 23 nM; in test [3], 11 nM; in test [5] it was 32 nM; in test [6] it was 24 nM; in [7], 3.2 nM; in [8] it was 17 nM. The figures for the IC50 in test [9] and in [12] were 25 nM and 19 nM, respectively. Besides, the inhibition constant (Ki) in test [2] was below 0.3 nM; in test [4], below 1 nM; in test [11] it was below 0.1 nM.
Regarding `CC(C)CN(C[C@@H](O)[C@H](Cc1ccccc1)NC(=O)O[C@H]1CO[C@H]2OCC[C@H]21)S(=O)(=O)c1ccc2c(c1)C(=CNCc1ccc3ccccc3n1)C(=O)N2` (mixture of isomers), the Ki in [13] is below 0.1 nM; in test [2], below 0.3 nM; in test [4], below 1 nM; in test [11], 0.1 nM. For the same compound, the IC50 amounted to 34 nM in test [1]; 35 nM in [3]; 27 nM in [5]; 25 nM in [6]; 40 nM in [9]; 23 nM in test [10]. The compound also gave an IC50 in test [12] of 21 nM.
Consider `CC(N)=C1C(=O)Nc2ccc(S(=O)(=O)N(CC(C)C)C[C@@H](O)[C@H](Cc3ccccc3)NC(=O)O[C@H]3CO[C@H]4OCC[C@H]43)cc21` (mixture of isomers), for which the half-inhibitory concentration (IC50) turned out to be 70 nM in [1]; 64 nM in test [3]; 60 nM in [5]; 65 nM in [6]; 30 nM in test [7]; 75 nM in [8]. The IC50 in test [9] stood at 70 nM; in [10], 60 nM; in [12] it was 70 nM. The Ki was below 0.3 nM in test [2], below 1 nM in test [4] and below 0.1 nM in test [11].
With `CC(C)CN(C[C@@H](O)[C@H](Cc1ccccc1)NC(=O)O[C@H]1CO[C@H]2OCC[C@H]21)S(=O)(=O)c1ccc2c(c1)C(=CNCC(C)(C)C)C(=O)N2` (mixture of isomers), the IC50 in test [1] was 13 nM; in test [3], 4.5 nM; in [5], 27 nM; in test [6] it was 6 nM; in [7] it was 1.5 nM; in [8], 7 nM. For the same compound, the IC50 in [9] turned out to be 8.8 nM; in [10], 9.5 nM; in test [12] it was 8 nM. The Ki is below 0.3 nM in [2], below 1 nM in test [4] and below 0.1 nM in test [11].
Turning to `CCCNC=C1C(=O)Nc2ccc(S(=O)(=O)N(CC(C)C)C[C@@H](O)[C@H](Cc3ccccc3)NC(=O)O[C@H]3CO[C@H]4OCC[C@H]43)cc21` (mixture of isomers), the Ki is below 0.1 nM in test [13], below 0.3 nM in [2], below 1 nM in test [4] and 0.12 nM in test [11]. Further, the IC50 in [3] came to 30 nM; in test [5], 120 nM; in [10], 40 nM; in test [12], 40 nM.
For `CCCCNC=C1C(=O)Nc2ccc(S(=O)(=O)N(CC(C)C)C[C@@H](O)[C@H](Cc3ccccc3)NC(=O)O[C@H]3CO[C@H]4OCC[C@H]43)cc21` (mixture of isomers), the IC50 was 25 nM in test [1]; 13 nM in test [3]; 40 nM in test [5]; 32 nM in test [6]; 5 nM in test [7]; 18 nM in [8]. In addition, the IC50 came out at 28 nM in test [9], 11 nM in test [10] and 15 nM in [12]. The Ki in [2] is below 0.3 nM; in test [4], below 1 nM; in [11], below 0.1 nM.
Regarding `CC(C)CN(C[C@@H](O)[C@H](Cc1ccccc1)NC(=O)O[C@H]1CO[C@H]2OCC[C@H]21)S(=O)(=O)c1ccc2c(c1)C(=CNCC1CCCCC1)C(=O)N2` (mixture of isomers), the Ki in test [13] was 0.16 nM; in test [2], below 0.3 nM; in test [4], below 1 nM; in test [11], below 0.1 nM. Besides, the IC50 is 27 nM in test [1]; 9.7 nM in test [3]; 40 nM in [5]; 25 nM in test [6]; 18 nM in [8]; 30 nM in test [9]. Also, the values for the IC50 in test [10] and in test [12] were 9 nM and 21 nM, respectively.
In the case of `CC(C)CNC=C1C(=O)Nc2ccc(S(=O)(=O)N(CC(C)C)C[C@@H](O)[C@H](Cc3ccccc3)NC(=O)O[C@H]3CO[C@H]4OCC[C@H]43)cc21` (mixture of isomers), the IC50 in test [1] stood at 16 nM; in [3], 7.5 nM; in [5], 33 nM; in test [6], 9 nM; in [7], 2.1 nM; in test [8], 9 nM. Moreover, the IC50 is 15 nM in test [9], 9.5 nM in test [10] and 8 nM in test [12]. Also, the values for the Ki in test [2], in [4] and in test [11] were below 0.3 nM, below 1 nM and below 0.1 nM, respectively.
Turning to `CNC(C)=C1C(=O)Nc2ccc(S(=O)(=O)N(CC(C)C)C[C@@H](O)[C@H](Cc3ccccc3)NC(=O)O[C@H]3CO[C@H]4OCC[C@H]43)cc21` (mixture of isomers), the concentration for half-maximal inhibition (IC50) in [1] stood at 29 nM; in test [3], 10 nM; in test [5], 56 nM; in test [6], 20 nM; in [7], 5 nM; in [8], 18 nM. The IC50 in [9] is 16 nM; in [10], 17 nM; in test [12], 12 nM. Besides, the Ki is below 0.3 nM in test [2], below 1 nM in test [4] and below 0.1 nM in [11].
